Most compounds without a hit are left out; they make up all but 1.8% or so of the library.
CHRM4 antagonist: antagonists of human muscarinic M4 receptor (CHRM4); CHO-hM4 cells, ACh EC80, Fluo-8 calcium fluorescence; inhibition, % at 3 µM; hit rate 0.73% among 360,000;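 active = inhibition above its plate's cutoff, the mean inhibition of sample wells plus 3 SD, cut at about 27% in these data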
Target sequence (P08173 whole entry, looked up): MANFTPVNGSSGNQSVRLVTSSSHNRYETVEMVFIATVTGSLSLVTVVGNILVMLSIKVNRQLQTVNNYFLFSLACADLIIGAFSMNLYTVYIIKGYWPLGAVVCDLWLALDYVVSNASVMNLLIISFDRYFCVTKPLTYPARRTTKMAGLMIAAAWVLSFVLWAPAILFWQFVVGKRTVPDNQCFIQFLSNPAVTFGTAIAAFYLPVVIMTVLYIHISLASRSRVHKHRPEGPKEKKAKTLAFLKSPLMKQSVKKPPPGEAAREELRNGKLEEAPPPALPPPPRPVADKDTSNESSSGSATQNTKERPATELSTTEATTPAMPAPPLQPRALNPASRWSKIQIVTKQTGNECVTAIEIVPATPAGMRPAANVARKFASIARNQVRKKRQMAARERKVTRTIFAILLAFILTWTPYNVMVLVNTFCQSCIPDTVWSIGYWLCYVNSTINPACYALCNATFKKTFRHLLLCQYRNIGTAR
M5 PAM: positive allosteric modulators of human muscarinic M5 receptor | AID 624038 | activation, % at 3 µM | hit rate 0.3% among 360,000 | P08912 | CHO-K1 hM5, Fluo-8 calcium, ACh EC20 PAM; 0% = ACh EC20, 100% = ACh EC100;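 active = activation above the run cutoff, the mean activation of all test compounds plus 3 SD, cut at about 18% in these data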
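Assay system: CHO-K1 hM5 cells / Incubation: Fluo-8 loading 80 min at 37 °C plus 30 min room temperature / Technique: Fluo-8 calcium dye fluorescence, kinetic read / Repeats: single replicate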
CHRM4 agonist: agonists of human muscarinic M4 receptor (CHRM4); hit rate 0.14% among 360,000; CHO-K1 hM4/Gqi5, Fluo-8 calcium fluorescence; vehicle 0%, full acetylcholine response 100%; P08173; activation, % at 3 µM;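 active = activation above the run mean over all test wells plus 3 SD, cut at about 32% in these data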;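 note: peak over basal fluorescence ratio per well then scaled between controls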
M4 PAM: potentiates acetylcholine response at human M4 receptor; CHO-K1 hM4/Gqi5, Fluo-8 calcium fluorescence, ACh EC20; 0% = ACh EC20, 100% = maximal ACh; activation, % at 3 µM; hit rate 0.4% among 360,000; AID 624126;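 active = activation above its plate's cutoff, the mean activation of sample wells plus 3 SD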
M5 ag: CHRM5 agonism in calcium assay; CHO-K1 hM5 cells, Fluo-8 calcium fluorescence; 0% DMSO wells, 100% maximal acetylcholine response; activation, % at 3 µM; hit rate 0.19% among 360,000; AID 624037;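 active = activation above the run's mean over test compounds plus 3 SD, cut at about 23% in these data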;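 note: signal is peak over basal fluorescence ratio across the kinetic read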
M5 antag: antagonists of human muscarinic M5 receptor (CHRM5) | CHO-hM5 cells, Fluo-8 calcium fluorescence, ACh EC80 | P08912 | hit rate 0.59% among 360,000 | inhibition, % at 3 µM;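 active = inhibition above a per-plate cutoff, the mean of that plate's test compounds plus 3 SD, cut at about 27% in these data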
Each line names hits and unclear results; the compound was inactive in the other large screens.

CC(=O)C1(O)CCC2C3CC(C)C4=CC(=O)CCC4(C)C3CCC21C (stereo not given)	CHRM4 antagonist 44.0
CCN(Cc1ccccc1)Cc1ccc(OCc2ccccc2)cc1	CHRM4 antagonist 27
CCCOc1ccc(C(=O)NNC(=S)NC(=O)c2cccs2)cc1	CHRM4 antagonist 63, CHRM4 agonist 110, M5 ag 72, M5 antag 42
O=C(CN1CCN(C(=O)c2ccccc2Cl)CC1)Nc1cccc(S(=O)(=O)N2CCCC2)c1	none
CCCCCc1ccc(OCCCC[n+]2ccc(C)cc2)c(CCCCC)c1	CHRM4 antagonist 48.1
Cn1c(N)c(C(=O)/C=C/c2ccccc2)c(=O)[nH]c1=O	M5 antag 47
CCCS(=O)(=O)NC(=O)C1(C)CCCN(C(=O)c2ccc3ccccc3c2)C1 (stereo not given)	M4 PAM 16.5
CCOC(=O)C1CCN(CC(=O)Nc2cc(S(=O)(=O)N3CCCCC3)ccc2Cl)CC1	none
CNc1cc(-c2cc(OC)ccc2OC)ncn1	CHRM4 antagonist 72.9
CCCCNC(=S)N(CCCO)Cc1cc2cc3c(cc2[nH]c1=O)OCO3	none
COc1ccc(CNC(=O)c2sc(=O)n(Cc3ccccc3C)c2C)cc1	M5 ag 41
C[C@]12CCC(=O)C=C1CCC1C2CC[C@@]2(C)C1CCC21OCCO1 (stereo not given in full)	none
COc1ccccc1S(=O)(=O)N(C)C[C@@H]1OCc2cn(nn2)CCCC(=O)N([C@@H](C)CO)C[C@H]1C	none
O=c1c2ccccc2nnn1CSc1nnc(COc2ccc(Cl)cc2)n1Cc1ccco1	none
COc1ccc(OC)c(S(=O)(=O)n2nnc3ccccc32)c1	none
COCCOc1nc2ccccc2nc1C	M5 PAM 30
Cc1c(C(=O)NCc2ccc3c(c2)OCO3)oc2ccc(S(=O)(=O)N3CCCCC3)cc12	CHRM4 antagonist 27.4
COCCCN(C(=O)CCSc1ccc(F)cc1)c1c(N)n(Cc2ccccc2)c(=O)[nH]c1=O	none
Cc1cc(-c2nnc(SCC(=O)Nc3ccc(C)c(C)c3)n2N)n[nH]1	M5 PAM 20.5
O=C(c1ccccc1)c1ccc2ccccc2c1	none
Cc1[nH]c(=O)c(C#N)c(C)c1CCC(=O)Nc1cc(S(C)(=O)=O)ccc1Cl	M4 PAM 20
CCn1c(SCC(=O)N2CCCCC2C)nnc1-c1ccco1 (stereo not given)	none
O=C(CN1CCCCCC1)N1c2ccccc2Sc2ccccc21	CHRM4 antagonist 94, M5 antag 94
COc1ccc(/C=C2\COc3ccccc3C2=O)cc1OC	none
COc1ccc(OCCCCc2c(C)n[nH]c2C)cc1	none
O=C(NC(c1ccc(-c2ccccc2)cc1)c1cnccn1)C1CCN(CCCOc2ccccc2)CC1 (stereo not given)	CHRM4 agonist 36.0
CN(CC(=O)N1CCN(C2CCCCC2)CC1)S(=O)(=O)c1cccc2nsnc12	CHRM4 antagonist 29.1
O=c1cccc(-c2ccccc2)[nH]1	M5 PAM 30
CN1CCN(C(=O)N2c3ccccc3C=Cc3ccccc32)CC1	CHRM4 antagonist 71, M5 antag 98
CCC(C(=O)Nc1ccc(C(=O)Nc2ccccc2C(=O)O)cc1)c1ccccc1 (stereo not given)	M4 PAM 17
COc1ccc(C(=O)c2ccc3oc(-c4ccc(OC)cc4)c(-c4ccc(O)cc4)c3c2)cc1	none
CCN(c1ccccc1)S(=O)(=O)c1ccc(N2CCN(c3ccccc3O)CC2)nc1	none
CC(C)[C@H](NC(=O)N1CC(=O)Nc2ccccc21)C(=O)N1CCC[C@@H]1C(=O)O	none
C/C(=N/NC(=O)CNC(=O)c1ccccc1)c1ccc(C)cc1	none
CCC(c1nnnn1C1CCCC1)N1CCC(C(N)=O)CC1 (stereo not given)	none
COc1cccc(CCc2nnc(CCC(=O)NC(C)c3c(C)nn(C)c3C)o2)c1 (stereo not given)	none
Cc1ccc(C)c(OCc2cc(C(=O)N(C)Cc3ccccn3)no2)c1	none
O=C(CCC1CCN(Cc2nccs2)CC1)Nc1ccccc1	M5 antag 29
O=C(NCc1ccccc1)C(=O)Nc1nc(C23CC4CC(CC(C4)C2)C3)cs1	none
CC1(C)N=C(SCC(=O)Nc2ccc(Cl)cc2Cl)C(c2ccccc2)=N1	none
O=C1NC(=Nc2ccccc2)SC1Cc1ccccc1 (stereo not given)	M5 antag 27
COc1ccc(Nc2nc(-c3ccc4c(c3)NC(=O)CO4)cs2)cc1	M4 PAM 21.8
CCNC(=S)NNC(=O)CC(C)C	none
CC(=O)CCc1ccc(OCCCCN2CCC(Cc3ccccc3)CC2)cc1	CHRM4 antagonist 75
COc1ccc(C(=O)Nc2ccc([N+](=O)[O-])cn2)c(OC)c1	M5 PAM 20
CC(=O)N1c2ccccc2Sc2ccccc21	none
O=C(CC1CC2CCC1C2)N1CCN(S(=O)(=O)c2ccc(F)cc2)CC1 (stereo not given)	none
CNc1ccc(C=C2C=Cc3ccccc32)cc1	none
O=C(O)c1ccccc1/C=N/NC(=S)NCc1ccccc1	M5 PAM 34, M5 antag 32
COc1ccccc1C(=O)NCC(=O)N/N=C(\C)Cc1ccccc1	none
Cc1ccc(NC(=O)c2cc(N3C(=O)C=CC3=O)ccc2N2CCOCC2)cc1	M5 PAM 21
CC(=O)N1CC2([N+](=O)[O-])CN(C(C)=O)CC([N+](=O)[O-])(C1)C2(C)C	M4 PAM 20
Clc1nnc(NC2CCCCC2)c(Cl)c1Cl	none
Cc1ccc(NC(=O)COC(=O)Cn2ccc(C(F)(F)F)n2)cc1Cl	M4 PAM 22
CCCOC(=O)c1ccc(NC(=O)CSC2=Nc3ccccc3C3CC=NN23)cc1 (stereo not given)	M4 PAM 38
CN(C)S(=O)(=O)c1cccc(NC(=O)c2cc(-c3cccs3)nc3ccccc23)c1	CHRM4 antagonist 31
O=C(COC(=O)C1=COCCO1)Nc1ccccc1	none
COC(=O)[C@H](CCSC)NC(=O)NCCC1=CCCCC1	M5 antag 35
